In ChEMBL document CHEMBL4311965, “Antimicrobial activity of amphipathic α,α-disubstituted β-amino amide derivatives against ESBL - CARBA producing multi-resistant bacteria; effect of halogenation, lipophilicity and cationic character” (Eur J Med Chem, 2019):
Values after ≈ are worked out from the molar mass of the structure shown.

Columns and labels:
Pseudomonas aeruginosa [1] = assay: Antibacterial activity against multidrug-resistant Pseudomonas aeruginosa 50692520 producing Verona integron encoded metallo beta-lactamse cultured in MHB medium assessed as reduction in bacterial growth incubated for 24 hrs by microdilution susceptibility test; type: functional; conditions: Pseudomonas aeruginosa, 50692520, 24 h
Outline: (§1)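 Broth microdilution per CLSI M07-A9 (modified). Working solutions made from concentrated DMSO stocks kept at r.t., diluted in double-distilled water, final DMSO <1%. Inoculum 1–1.2 x 10⁶ cells/mL in Mueller-Hinton broth, mixed 1:1 with compound. 37 °C, 24 h, four parallels. Read as OD₆₀₀. Where precipitation left residual OD, the point of major OD decrease was taken as the inhibitory concentration.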

Pseudomonas aeruginosa [2] = assay: Antibacterial activity against multidrug-resistant Pseudomonas aeruginosa K34-73 producing Verona integron encoded metallo beta-lactamse-4 cultured in MHB medium assessed as reduction in bacterial growth incubated for 24 hrs by microdilution susceptibility test; type: functional; conditions: K34-73, 24 h; outline: as §1
Staphylococcus aureus [3] = assay: Antibacterial activity against multidrug-resistant Staphylococcus aureus N315 cultured in MHB medium assessed as reduction in bacterial growth incubated for 24 hrs by microdilution susceptibility test; type: functional; conditions: N315, 24 h; outline: as §1
Staphylococcus aureus [4] = assay: Antibacterial activity against Staphylococcus aureus ATCC 9144 cultured in MHB medium assessed as no bacterial growth incubated at 37 degC for 24 hrs by microdilution susceptibility test; type: functional; conditions: ATCC 9144, 24 h
Outline: (§2)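 Broth microdilution per CLSI M07-A9 with modifications. Inoculum about 2.5–3 x 10⁴ cells/mL in Mueller-Hinton broth, mixed 1:1 with test derivative. DMSO stocks diluted in double-distilled water, final DMSO <1%. Incubation 24 h at 37 °C (20 °C for C. glutamicum). Growth and sterility controls included; oxytetracycline reference.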

Escherichia coli [5] = assay: Antibacterial activity against multidrug-resistant Escherichia coli 50739822 producing New Delhi metallo-beta-lactamase-1 cultured in MHB medium assessed as reduction in bacterial growth incubated for 24 hrs by microdilution susceptibility test; type: functional; conditions: Escherichia coli, 50739822, 24 h; outline: as §1
Acinetobacter baumannii [6] = assay: Antibacterial activity against multidrug-resistant Acinetobacter baumannii K55-13 producing oxcillinase-24 cultured in MHB medium assessed as reduction in bacterial growth incubated for 24 hrs by microdilution susceptibility test; type: functional; conditions: K55-13, 24 h; outline: as §1
Escherichia coli [7] = assay: Antibacterial activity against multidrug-resistant Escherichia coli 50857972 producing imipenem-type carbapenemase-26 cultured in MHB medium assessed as reduction in bacterial growth incubated for 24 hrs by microdilution susceptibility test; type: functional; conditions: Escherichia coli, 50857972, 24 h; outline: as §1
Acinetobacter baumannii [8] = assay: Antibacterial activity against multidrug-resistant Acinetobacter baumannii K44-35 producing oxcillinase-23 cultured in MHB medium assessed as reduction in bacterial growth incubated for 24 hrs by microdilution susceptibility test; type: functional; conditions: K44-35, 24 h; outline: as §1
Escherichia coli [9] = assay: Antibacterial activity against multidrug-resistant Escherichia coli 50639799 producing Verona integron encoded metallo beta-lactamse-29 cultured in MHB medium assessed as reduction in bacterial growth incubated for 24 hrs by microdilution susceptibility test; type: functional; conditions: Escherichia coli, 50639799, 24 h; outline: as §1
Enterococcus faecium [10] = assay: Antibacterial activity against multidrug-resistant Enterococcus faecium 50901530 cultured in BHIB medium assessed as reduction in bacterial growth incubated for 24 hrs by microdilution susceptibility test; type: functional; conditions: Enterococcus faecium, 50901530, 24 h
Outline: (§3)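 Enterococci grown in Brain Heart Infusion broth, otherwise broth microdilution per CLSI M07-A9 (modified). Concentrated DMSO stocks kept at r.t. and diluted in double-distilled water, final DMSO <1%. Inoculum 1–1.2 x 10⁶ cells/mL mixed 1:1 with compound. 37 °C, 24 h, four parallels. OD₆₀₀ read-out, lowest concentration with no growth.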

Klebsiella pneumoniae [11] = assay: Antibacterial activity against multidrug-resistant Klebsiella pneumoniae 50625602 producing oxcillinase-245 cultured in MHB medium assessed as reduction in bacterial growth incubated for 24 hrs by microdilution susceptibility test; type: functional; conditions: Klebsiella pneumoniae, 50625602, 24 h; outline: as §1
Klebsiella pneumoniae [12] = assay: Antibacterial activity against multidrug-resistant Klebsiella pneumoniae K47-25 producing carbapenemase-2 cultured in MHB medium assessed as reduction in bacterial growth incubated for 24 hrs by microdilution susceptibility test; type: functional; conditions: K47-25, 24 h; outline: as §1
Staphylococcus aureus [13] = assay: Antibacterial activity against multidrug-resistant Staphylococcus aureus NCTC 10442 cultured in MHB medium assessed as reduction in bacterial growth incubated for 24 hrs by microdilution susceptibility test; type: functional; conditions: NCTC 10442, 24 h; outline: as §1
Staphylococcus aureus [14] = assay: Antibacterial activity against multidrug-resistant Staphylococcus aureus 85/2082 cultured in MHB medium assessed as reduction in bacterial growth incubated for 24 hrs by microdilution susceptibility test; type: functional; conditions: 85/2082, 24 h; outline: as §1
[15] = Selectivity index, ratio of EC50 for hemolytic activity against human RBC to MIC for antibacterial activity against Staphylococcus aureus ATCC 9144; type: toxicity; conditions: human red blood cells (RBC)
Outline: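 Selectivity index is the RBC haemolysis EC50 divided by the MIC against the E. coli or S. aureus reference strain.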

Enterococcus faecium [16] = assay: Antibacterial activity against multidrug-resistant Enterococcus faecium 50673722 cultured in BHIB medium assessed as reduction in bacterial growth incubated for 24 hrs by microdilution susceptibility test; type: functional; conditions: Enterococcus faecium, 50673722, 24 h; outline: as §3
Pseudomonas aeruginosa [17] = assay: Antibacterial activity against multidrug-resistant Pseudomonas aeruginosa 50692172 producing New Delhi metallo-beta-lactamase-1 cultured in MHB medium assessed as reduction in bacterial growth incubated for 24 hrs by microdilution susceptibility test; type: functional; conditions: Pseudomonas aeruginosa, 50692172, 24 h; outline: as §1
Pseudomonas aeruginosa [18] = assay: Antibacterial activity against multidrug-resistant Pseudomonas aeruginosa K44-24 producing imipenem-type carbapenemase-14 cultured in MHB medium assessed as reduction in bacterial growth incubated for 24 hrs by microdilution susceptibility test; type: functional; conditions: K44-24, 24 h; outline: as §1
Staphylococcus aureus [19] = assay: Antibacterial activity against multidrug-resistant Staphylococcus aureus IHT 99040 cultured in MHB medium assessed as reduction in bacterial growth incubated for 24 hrs by microdilution susceptibility test; type: functional; conditions: IHT 99040, 24 h; outline: as §1
Klebsiella pneumoniae [20] = assay: Antibacterial activity against multidrug-resistant Klebsiella pneumoniae 50667959 producing Verona integron encoded metallo beta-lactamse-1 cultured in MHB medium assessed as reduction in bacterial growth incubated for 24 hrs by microdilution susceptibility test; type: functional; conditions: Klebsiella pneumoniae, 50667959, 24 h; outline: as §1
Pseudomonas aeruginosa [21] = assay: Antibacterial activity against Pseudomonas aeruginosa PA01 DSM 19880 (ATCC 15692) cultured in MHB medium assessed as no bacterial growth incubated at 37 degC for 24 hrs by microdilution susceptibility test; type: functional; conditions: PAO1 DSM 19880 (ATCC 15692); outline: as §2
Pseudomonas aeruginosa [22] = assay: Antibacterial activity against multidrug-resistant Pseudomonas aeruginosa K34-7 producing Verona integron encoded metallo beta-lactamse-2 cultured in MHB medium assessed as reduction in bacterial growth incubated for 24 hrs by microdilution susceptibility test; type: functional; conditions: K34-7, 24 h; outline: as §1
Escherichia coli [23] = assay: Antibacterial activity against multidrug-resistant Escherichia coli 50579417 producing oxcillinase-48 cultured in MHB medium assessed as reduction in bacterial growth incubated for 24 hrs by microdilution susceptibility test; type: functional; conditions: Escherichia coli, 50579417, 24 h; outline: as §1
[24] = tested on: Corynebacterium glutamicum; assay: Antibacterial activity against Corynebacterium glutamicum ATCC 13032 cultured in MHB medium assessed as no bacterial growth incubated at 20 degC for 24 hrs by microdilution susceptibility test; type: functional; conditions: ATCC 13032, 24 h; outline: as §2

NCCNC(=O)C(CN)(Cc1cc(Br)cc(Br)c1)Cc1cc(Br)cc(Br)c1
MIC (Pseudomonas aeruginosa [1]): > 32 µg/mL
MIC (Pseudomonas aeruginosa [2]): 32 µg/mL (≈ 51 µM)
MIC (Staphylococcus aureus [3]): 8 µg/mL (≈ 12.8 µM)
MIC (Staphylococcus aureus [4]): 2 µg/mL (≈ 3.19 µM)
MIC (Escherichia coli [5]): 8 µg/mL (≈ 12.8 µM)
MIC (Acinetobacter baumannii [6]): 16 µg/mL (≈ 25.5 µM)
MIC (Escherichia coli [7]): 8 µg/mL (≈ 12.8 µM)
MIC (Acinetobacter baumannii [8]): 32 µg/mL (≈ 51 µM)
MIC (Escherichia coli [9]): 16 µg/mL (≈ 25.5 µM)
MIC (Enterococcus faecium [10]): 8 µg/mL (≈ 12.8 µM)
MIC (Klebsiella pneumoniae [11]): 8 µg/mL (≈ 12.8 µM)
MIC (Klebsiella pneumoniae [12]): 16 µg/mL (≈ 25.5 µM)
MIC (Staphylococcus aureus [13]): 8 µg/mL (≈ 12.8 µM)
MIC (Staphylococcus aureus [14]): 8 µg/mL (≈ 12.8 µM)
selectivity ratio [15]: 29
MIC (Enterococcus faecium [16]): 8 µg/mL (≈ 12.8 µM)
MIC (Pseudomonas aeruginosa [17]): > 32 µg/mL
MIC (Pseudomonas aeruginosa [18]): 32 µg/mL (≈ 51 µM)
MIC (Staphylococcus aureus [19]): 16 µg/mL (≈ 25.5 µM)
MIC (Klebsiella pneumoniae [20]): 16 µg/mL (≈ 25.5 µM)
MIC (Pseudomonas aeruginosa [21]): 4 µg/mL (≈ 6.38 µM)
MIC (Pseudomonas aeruginosa [22]): > 32 µg/mL
MIC (Escherichia coli [23]): 8 µg/mL (≈ 12.8 µM)
MIC [24]: 2 µg/mL (≈ 3.19 µM)

N=C(N)NCCNC(=O)C(CNC(=N)N)(Cc1ccc(F)c2ccccc12)Cc1ccc(F)c2ccccc12
MIC (Pseudomonas aeruginosa [1]): > 32 µg/mL
MIC (Pseudomonas aeruginosa [2]): > 32 µg/mL
MIC (Staphylococcus aureus [3]): 4 µg/mL (≈ 7.52 µM)
MIC (Staphylococcus aureus [4]): 2 µg/mL (≈ 3.76 µM)
MIC (Escherichia coli [5]): 32 µg/mL (≈ 60.2 µM)
MIC (Acinetobacter baumannii [6]): > 32 µg/mL
MIC (Escherichia coli [7]): 32 µg/mL (≈ 60.2 µM)
MIC (Acinetobacter baumannii [8]): > 32 µg/mL
MIC (Escherichia coli [9]): 32 µg/mL (≈ 60.2 µM)
MIC (Enterococcus faecium [10]): 4 µg/mL (≈ 7.52 µM)
MIC (Klebsiella pneumoniae [11]): > 32 µg/mL
MIC (Klebsiella pneumoniae [12]): > 32 µg/mL
MIC (Staphylococcus aureus [13]): 4 µg/mL (≈ 7.52 µM)
MIC (Staphylococcus aureus [14]): 4 µg/mL (≈ 7.52 µM)
selectivity ratio [15]: 165
MIC (Enterococcus faecium [16]): 16 µg/mL (≈ 30.1 µM)
MIC (Pseudomonas aeruginosa [17]): > 32 µg/mL
MIC (Pseudomonas aeruginosa [18]): > 32 µg/mL
MIC (Staphylococcus aureus [19]): 4 µg/mL (≈ 7.52 µM)
MIC (Klebsiella pneumoniae [20]): > 32 µg/mL
MIC (Pseudomonas aeruginosa [21]): 8 µg/mL (≈ 15 µM)
MIC (Pseudomonas aeruginosa [22]): > 32 µg/mL
MIC (Escherichia coli [23]): 32 µg/mL (≈ 60.2 µM)
MIC [24]: 0.5 µg/mL (≈ 0.941 µM)

NCCNCC(CN)(Cc1cc(Br)cc(Br)c1)Cc1cc(Br)cc(Br)c1
MIC (Pseudomonas aeruginosa [1]): 32 µg/mL (≈ 52.2 µM)
MIC (Pseudomonas aeruginosa [2]): 16 µg/mL (≈ 26.1 µM)
MIC (Staphylococcus aureus [3]): 4 µg/mL (≈ 6.52 µM)
MIC (Staphylococcus aureus [4]): 2 µg/mL (≈ 3.26 µM)
MIC (Escherichia coli [5]): 8 µg/mL (≈ 13 µM)
MIC (Acinetobacter baumannii [6]): 8 µg/mL (≈ 13 µM)
MIC (Escherichia coli [7]): 8 µg/mL (≈ 13 µM)
MIC (Acinetobacter baumannii [8]): 8 µg/mL (≈ 13 µM)
MIC (Escherichia coli [9]): 8 µg/mL (≈ 13 µM)
MIC (Enterococcus faecium [10]): 4 µg/mL (≈ 6.52 µM)
MIC (Klebsiella pneumoniae [11]): 16 µg/mL (≈ 26.1 µM)
MIC (Klebsiella pneumoniae [12]): 8 µg/mL (≈ 13 µM)
MIC (Staphylococcus aureus [13]): 4 µg/mL (≈ 6.52 µM)
MIC (Staphylococcus aureus [14]): 8 µg/mL (≈ 13 µM)
selectivity ratio [15]: 12
MIC (Enterococcus faecium [16]): 4 µg/mL (≈ 6.52 µM)
MIC (Pseudomonas aeruginosa [17]): 32 µg/mL (≈ 52.2 µM)
MIC (Pseudomonas aeruginosa [18]): 16 µg/mL (≈ 26.1 µM)
MIC (Staphylococcus aureus [19]): 8 µg/mL (≈ 13 µM)
MIC (Klebsiella pneumoniae [20]): 16 µg/mL (≈ 26.1 µM)
MIC (Pseudomonas aeruginosa [21]): 4 µg/mL (≈ 6.52 µM)
MIC (Pseudomonas aeruginosa [22]): 16 µg/mL (≈ 26.1 µM)
MIC (Escherichia coli [23]): 16 µg/mL (≈ 26.1 µM)
MIC [24]: 1 µg/mL (≈ 1.63 µM)
